What was measured:
[1] = Partition co-efficient, log P of the compound in ocatanol-water by shake flask method; format: physicochemical; details: octanol/water
In short: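 Shake-flask method: 2 mg dissolved in 50 ml water plus 50 ml octanol, shaken 30 min and left 24 h to equilibrate. Phases were separated, and octanol-phase concentration was taken from absorbance against a standard curve. Log P was calculated from that concentration.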

[2] = Hydrolysis of the compound in simulated intestinal fluid at 10 mg after 120 mins by spectrophotometry; format: ADME; details: read-out: Drug degradation
In short: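 Samples shaken on an orbital shaker at 37 ± 2 °C in simulated intestinal fluid. Aliquots were drawn at 0, 15, 30, 45, 60, 75, 90, 105 and 120 min, then diluted, filtered and read spectrophotometrically at each compound's λmax. % hydrolysed = (A0 − A120)/A0 × 100.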

Mus musculus [3] = test: Analgesic activity in albino mouse assessed as inhibition of acetic acid-induced writhing at 60 mg/kg, po administered 1 hr prior challenge relative to control; format: functional
In short: (§1)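 Male albino mice (25-30 g), fasted 20-24 h, groups of 5. Dosed orally as suspension in 0.5% sodium CMC; vehicle controls. 1 h later, 1% acetic acid in normal saline (10 ml/kg) given ip. Starting 5 min after injection, writhes counted over 30 min. Percent inhibition calculated from group mean writhes versus control.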

Mus musculus [4] = test: Neurotoxicity in po dosed albino mouse assessed as alteration of motor activity […] by rotarod test; format: toxicity, organism-based; details: in vivo
Rattus norvegicus [5] = test: Antipyretic activity in Wistar rat assessed as reduction in Brewer's yeast-induced hyperthermia measured as rectal temperature at 60 mg/kg, po administered 18 hrs post challenge measured after 1 hr post dose (reference value: 39.300 +/- 0.071 degC); format: functional
In short: (§2)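 Male Wistar rats (200-300 g), fasted, groups of 5. Fever induced by sc 15% brewer's yeast in normal saline (10 ml/kg). Rectal temperature taken with a digital thermometer inserted about 7 mm. After 18 h, rats at 38 °C or above were used. Dosed orally as suspension in 0.5% CMC; vehicle controls. Temperature then read at set times after dosing. Values are means of five.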

Rattus norvegicus [6] = test: Antipyretic activity in Wistar rat assessed as reduction in Brewer's yeast-induced hyperthermia measured as rectal temperature at 60 mg/kg, po administered 18 hrs post challenge measured after 3 hrs post dose (reference value: 39.400 +/- 0.071 degC); format: functional; in short: as §2
Rattus norvegicus [7] = test: Antipyretic activity in Wistar rat assessed as reduction in Brewer's yeast-induced hyperthermia measured as rectal temperature at 60 mg/kg, po administered 18 hrs post challenge measured after 2 hrs post dose (reference value: 39.320 +/- 0.102 degC); format: functional; in short: as §2
Rattus norvegicus [8] = test: Antipyretic activity in Wistar rat assessed as reduction in Brewer's yeast-induced hyperthermia measured as rectal temperature at 150 mg/kg, po administered 18 hrs post challenge measured after 1 hr post dose (reference value: 39.300 +/- 0.071 degC); format: functional; in short: as §2
Rattus norvegicus [9] = test: Antipyretic activity in Wistar rat assessed as reduction in Brewer's yeast-induced hyperthermia measured as rectal temperature at 150 mg/kg, po administered 18 hrs post challenge measured after 2 hrs post dose (reference value: 39.320 +/- 0.102 degC); format: functional; in short: as §2
Rattus norvegicus [10] = test: Antipyretic activity in Wistar rat assessed as reduction in Brewer's yeast-induced hyperthermia measured as rectal temperature at 150 mg/kg, po administered 18 hrs post challenge measured after 3 hrs post dose (reference value: 39.400 +/- 0.071 degC); format: functional; in short: as §2
Mus musculus [11] = test: Analgesic activity in albino mouse assessed as inhibition of acetic acid-induced writhing at 10 mg/kg, po administered 1 hr prior challenge relative to control; format: functional; in short: as §1
Mus musculus [12] = test: Neurotoxicity in albino mouse assessed as alteration of motor activity at 2 mg/kg, po measured after 60 mins for 60 secs by rotarod test; format: toxicity, organism-based; set-up: dose 2 mg/kg, route oral; details: in vivo
In short: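 Male albino mice on a 1 in. knurled wooden rod rotating at 6–10 rpm. Testing began 60 min after oral dosing. Neurological toxicity was defined as failure to stay on the rod for 1 min or more.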

Compound: COc1ccc(C2C(C)C(=O)CC(c3ccc(F)cc3)N2C(=O)CCl)cc1 (stereo not given)
- logP [1]: 1.42
- degraded at 2 h [2]: 2.01%
- inhibition in vivo at 60 mg/kg (Mus musculus [3]): 51.2%
- Activity (Mus musculus [4]): Non-toxic
- T (Rattus norvegicus [5]): 38.58 °C
- T (Rattus norvegicus [6]): 37.2 °C
- T (Rattus norvegicus [7]): 37.9 °C

Compound: COc1ccc(C2C(C)C(=O)CC(c3ccc(F)cc3)N2C(=O)CN2CCN(C)CC2)cc1 (stereo not given)
- logP [1]: 1.53
- degraded at 2 h [2]: 2.51%
- inhibition in vivo at 60 mg/kg (Mus musculus [3]): 55.2%
- Activity (Mus musculus [4]): Non-toxic
- T (Rattus norvegicus [5]): 38.18 °C
- T (Rattus norvegicus [6]): 37.1 °C
- T (Rattus norvegicus [7]): 37.44 °C

Compound: CC1C(=O)CC(c2ccc(Cl)cc2)N(C(=O)CN2CCN(C)CC2)C1c1ccc(N(C)C)cc1 (stereo not given)
- logP [1]: 1.35
- degraded at 2 h [2]: 77.6%
- inhibition in vivo at 60 mg/kg (Mus musculus [3]): 28.1%
- Activity (Mus musculus [4]): Non-toxic
- T (Rattus norvegicus [5]): 38.9 °C
- T (Rattus norvegicus [6]): 37.52 °C
- T (Rattus norvegicus [7]): 38.14 °C

Compound: CC(=O)Nc1ccc(O)cc1 [ACETAMINOPHEN]
- T (Rattus norvegicus [8]): 37.88 °C
- T (Rattus norvegicus [9]): 37.14 °C
- T (Rattus norvegicus [10]): 37.1 °C

Compound: CC1C(=O)CC(c2ccc(Cl)cc2)N(C(=O)CCl)C1c1ccc(O)cc1 (stereo not given)
- logP [1]: 1.05
- degraded at 2 h [2]: 42.7%
- inhibition in vivo at 60 mg/kg (Mus musculus [3]): 39.7%
- Activity (Mus musculus [4]): Non-toxic
- T (Rattus norvegicus [5]): 38.92 °C
- T (Rattus norvegicus [6]): 37.14 °C
- T (Rattus norvegicus [7]): 38.5 °C

Compound: COc1ccc(C2C(C)C(=O)CC(c3ccc(Cl)cc3)N2C(=O)CCl)cc1 (stereo not given)
- logP [1]: 1.29
- degraded at 2 h [2]: 2.68%
- inhibition in vivo at 60 mg/kg (Mus musculus [3]): 44.1%
- Activity (Mus musculus [4]): Non-toxic
- T (Rattus norvegicus [5]): 38.76 °C
- T (Rattus norvegicus [6]): 37.2 °C
- T (Rattus norvegicus [7]): 38.36 °C

Compound: O=C(O)Cc1ccccc1Nc1c(Cl)cccc1Cl [DICLOFENAC SODIUM]
- inhibition in vivo at 10 mg/kg (Mus musculus [11]): 56.5%

Compound: CN1C(=O)CN=C(c2ccccc2)c2cc(Cl)ccc21 [DIAZEPAM]
- Activity (Mus musculus [12]): Toxic

Compound: CC1C(=O)CC(c2ccc(F)cc2)N(C(=O)CCl)C1c1ccc(Cl)cc1 (stereo not given)
- logP [1]: 1.72
- degraded at 2 h [2]: 1.17%
- inhibition in vivo at 60 mg/kg (Mus musculus [3]): 57.6%
- Activity (Mus musculus [4]): Non-toxic
- T (Rattus norvegicus [5]): 38.14 °C
- T (Rattus norvegicus [6]): 37.16 °C
- T (Rattus norvegicus [7]): 37.54 °C

Compound: CC1C(=O)CC(c2ccc(Cl)cc2)N(C(=O)CCl)C1c1ccc(N(C)C)cc1 (stereo not given)
- logP [1]: 1.24
- degraded at 2 h [2]: 76.8%
- inhibition in vivo at 60 mg/kg (Mus musculus [3]): 17.8%
- Activity (Mus musculus [4]): Non-toxic
- T (Rattus norvegicus [5]): 39 °C
- T (Rattus norvegicus [6]): 37.86 °C
- T (Rattus norvegicus [7]): 38.56 °C

Compound: CC1C(=O)CC(c2ccc(F)cc2)N(C(=O)CCl)C1c1ccc(O)cc1 (stereo not given)
- logP [1]: 1.14
- degraded at 2 h [2]: 43.2%
- inhibition in vivo at 60 mg/kg (Mus musculus [3]): 51.2%
- Activity (Mus musculus [4]): Non-toxic
- T (Rattus norvegicus [5]): 38.72 °C
- T (Rattus norvegicus [6]): 37.16 °C
- T (Rattus norvegicus [7]): 38.3 °C

Compound: CC1C(=O)CC(c2ccc(F)cc2)N(C(=O)CN2CCN(C)CC2)C1c1ccc(Cl)cc1 (stereo not given)
- logP [1]: 2.09
- degraded at 2 h [2]: 4.49%
- inhibition in vivo at 60 mg/kg (Mus musculus [3]): 65.5%
- Activity (Mus musculus [4]): Non-toxic
- T (Rattus norvegicus [5]): 37.9 °C
- T (Rattus norvegicus [6]): 37.18 °C
- T (Rattus norvegicus [7]): 37.16 °C

Compound: COc1ccc(C2C(C)C(=O)CC(c3ccc(Cl)cc3)N2C(=O)CN2CCN(C)CC2)cc1 (stereo not given)
- logP [1]: 1.48
- degraded at 2 h [2]: 18.8%
- inhibition in vivo at 60 mg/kg (Mus musculus [3]): 53%
- Activity (Mus musculus [4]): Non-toxic
- T (Rattus norvegicus [5]): 38.52 °C
- T (Rattus norvegicus [6]): 37.28 °C
- T (Rattus norvegicus [7]): 37.68 °C
